Test [1] addresses Tyrosine-protein kinase FRK (Homo sapiens) (UniProt P42685). Nature of the test: Inhibition of FRK at 1 uM. The gist of the method:
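Single-concentration screen on the Ambit KINOMEscan platform, run against a panel of 250–400 kinases. Per-kinase inhibition was also summarized as S(90), the fraction of kinases inhibited by more than 90%.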

In test [2] the target is T1, Atypical kinase COQ8B, mitochondrial (Homo sapiens) (UniProt Q96D53).
T1 sequence (whole entry): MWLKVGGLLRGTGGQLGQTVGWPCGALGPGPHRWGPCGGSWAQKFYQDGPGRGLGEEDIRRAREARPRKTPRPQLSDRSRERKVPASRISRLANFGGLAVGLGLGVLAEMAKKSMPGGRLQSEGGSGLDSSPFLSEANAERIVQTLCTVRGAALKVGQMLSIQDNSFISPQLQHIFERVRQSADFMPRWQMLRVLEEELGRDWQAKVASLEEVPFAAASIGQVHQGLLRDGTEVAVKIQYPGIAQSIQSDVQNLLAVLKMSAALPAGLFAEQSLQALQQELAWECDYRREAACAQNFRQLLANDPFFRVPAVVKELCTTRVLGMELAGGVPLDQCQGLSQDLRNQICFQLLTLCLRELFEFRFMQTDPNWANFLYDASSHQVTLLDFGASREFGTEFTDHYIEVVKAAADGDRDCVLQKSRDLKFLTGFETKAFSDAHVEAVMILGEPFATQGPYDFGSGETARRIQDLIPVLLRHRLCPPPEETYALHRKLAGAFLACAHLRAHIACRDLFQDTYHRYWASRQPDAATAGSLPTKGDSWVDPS
Nature of the test: Inhibition of ADCK4 at 1 uM. The gist of the method:
(§1)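 Ambit KINOMEscan screen at a single concentration across a 250–400 kinase panel, recorded as percent inhibition. Selectivity was expressed as S(90), the fraction of kinases inhibited >90%.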

The target of test [3] is T2, Serine/threonine-protein kinase BRSK2 (Homo sapiens) (UniProt Q8IWQ3).
T2 sequence (whole entry): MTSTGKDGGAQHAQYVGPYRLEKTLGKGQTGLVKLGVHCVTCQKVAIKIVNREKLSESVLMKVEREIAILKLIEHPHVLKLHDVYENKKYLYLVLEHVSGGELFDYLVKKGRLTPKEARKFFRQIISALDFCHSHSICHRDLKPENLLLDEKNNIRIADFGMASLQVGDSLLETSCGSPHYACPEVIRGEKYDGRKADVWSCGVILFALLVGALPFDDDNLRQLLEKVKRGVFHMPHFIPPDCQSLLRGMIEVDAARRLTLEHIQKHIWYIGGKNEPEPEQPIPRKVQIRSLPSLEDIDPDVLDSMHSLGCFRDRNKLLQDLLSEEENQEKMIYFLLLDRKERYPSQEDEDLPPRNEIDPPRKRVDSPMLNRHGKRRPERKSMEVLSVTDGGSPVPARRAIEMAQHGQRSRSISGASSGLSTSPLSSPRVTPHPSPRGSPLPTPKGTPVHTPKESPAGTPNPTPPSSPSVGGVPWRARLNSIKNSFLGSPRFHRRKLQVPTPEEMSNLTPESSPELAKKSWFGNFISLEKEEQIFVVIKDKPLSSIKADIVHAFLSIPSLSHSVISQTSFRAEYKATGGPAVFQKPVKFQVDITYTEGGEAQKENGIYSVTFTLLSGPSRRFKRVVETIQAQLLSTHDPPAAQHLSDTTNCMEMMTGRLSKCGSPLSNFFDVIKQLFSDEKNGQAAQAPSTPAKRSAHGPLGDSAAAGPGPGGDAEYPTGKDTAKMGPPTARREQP
Nature of the test: Inhibition of BRSK2 at 1 uM. Summed up:
as §1

Test [4] addresses Tyrosine-protein kinase BTK (Homo sapiens) (UniProt Q06187). The experiment in a line: Inhibition of BTK at 1 uM. Summed up:
as §1

For test [5], the system named is Phosphatidylinositol 4,5-bisphosphate 3-kinase catalytic subunit alpha isoform (Homo sapiens), P42336 [H1047L]. Nature of the test: Inhibition of PIK3CA H1047L mutant at 1 uM.
Phosphatidylinositol 4,5-bisphosphate 3-kinase catalytic subunit alpha isoform (Homo sapiens), P42336 [H1047L], sequence (P42336 whole entry H1047L, canonical isoform): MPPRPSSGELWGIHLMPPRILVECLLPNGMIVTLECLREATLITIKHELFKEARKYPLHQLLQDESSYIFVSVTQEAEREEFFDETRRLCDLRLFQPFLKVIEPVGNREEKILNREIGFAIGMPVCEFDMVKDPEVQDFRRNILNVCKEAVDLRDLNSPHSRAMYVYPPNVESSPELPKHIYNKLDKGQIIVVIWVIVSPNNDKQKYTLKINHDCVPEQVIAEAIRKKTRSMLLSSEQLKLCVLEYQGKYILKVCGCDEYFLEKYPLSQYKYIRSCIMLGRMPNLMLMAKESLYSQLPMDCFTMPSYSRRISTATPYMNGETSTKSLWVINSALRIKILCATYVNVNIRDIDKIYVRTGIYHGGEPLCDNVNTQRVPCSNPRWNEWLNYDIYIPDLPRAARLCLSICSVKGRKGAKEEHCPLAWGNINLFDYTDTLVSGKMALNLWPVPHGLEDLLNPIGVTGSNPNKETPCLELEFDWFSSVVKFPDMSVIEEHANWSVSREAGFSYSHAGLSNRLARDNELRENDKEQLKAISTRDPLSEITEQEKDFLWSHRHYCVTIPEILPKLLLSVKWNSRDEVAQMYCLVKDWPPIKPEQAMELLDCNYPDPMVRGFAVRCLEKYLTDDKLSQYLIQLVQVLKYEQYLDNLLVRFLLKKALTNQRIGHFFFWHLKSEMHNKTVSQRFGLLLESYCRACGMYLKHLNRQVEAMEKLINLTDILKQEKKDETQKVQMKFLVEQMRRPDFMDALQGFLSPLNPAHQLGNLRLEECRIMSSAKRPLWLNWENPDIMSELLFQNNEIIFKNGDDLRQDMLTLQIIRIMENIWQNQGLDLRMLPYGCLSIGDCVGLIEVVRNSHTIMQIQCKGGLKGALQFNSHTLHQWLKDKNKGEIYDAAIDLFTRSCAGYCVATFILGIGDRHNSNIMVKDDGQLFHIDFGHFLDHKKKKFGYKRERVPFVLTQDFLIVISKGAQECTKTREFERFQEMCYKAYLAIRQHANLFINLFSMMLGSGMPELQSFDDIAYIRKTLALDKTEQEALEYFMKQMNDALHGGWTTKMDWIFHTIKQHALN
The target in test [6] is Serine/threonine-protein kinase RIO2 (Homo sapiens) (UniProt Q9BVS4). The experiment in a line: Inhibition of RIOK2 at 1 uM.
Serine/threonine-protein kinase RIO2 (Homo sapiens), sequence (Q9BVS4 whole entry, looked up): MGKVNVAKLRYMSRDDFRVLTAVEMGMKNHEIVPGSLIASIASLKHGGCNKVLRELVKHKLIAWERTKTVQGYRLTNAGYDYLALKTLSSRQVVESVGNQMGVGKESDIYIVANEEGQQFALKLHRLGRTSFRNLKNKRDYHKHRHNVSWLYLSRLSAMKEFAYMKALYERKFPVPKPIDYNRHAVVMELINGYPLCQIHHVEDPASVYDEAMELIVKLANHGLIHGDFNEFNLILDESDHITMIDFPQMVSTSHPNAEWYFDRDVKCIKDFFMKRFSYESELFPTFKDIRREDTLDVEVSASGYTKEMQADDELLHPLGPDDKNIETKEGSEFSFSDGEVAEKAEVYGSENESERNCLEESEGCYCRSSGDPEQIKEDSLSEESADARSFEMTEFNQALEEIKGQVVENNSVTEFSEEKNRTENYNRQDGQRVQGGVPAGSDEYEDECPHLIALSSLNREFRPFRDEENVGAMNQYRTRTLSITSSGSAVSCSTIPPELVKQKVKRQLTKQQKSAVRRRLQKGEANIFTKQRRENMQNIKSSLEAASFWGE
Test [7] deals with T3, Serine/threonine-protein kinase DCLK3 (Homo sapiens) (UniProt Q9C098).
T3 sequence (whole entry): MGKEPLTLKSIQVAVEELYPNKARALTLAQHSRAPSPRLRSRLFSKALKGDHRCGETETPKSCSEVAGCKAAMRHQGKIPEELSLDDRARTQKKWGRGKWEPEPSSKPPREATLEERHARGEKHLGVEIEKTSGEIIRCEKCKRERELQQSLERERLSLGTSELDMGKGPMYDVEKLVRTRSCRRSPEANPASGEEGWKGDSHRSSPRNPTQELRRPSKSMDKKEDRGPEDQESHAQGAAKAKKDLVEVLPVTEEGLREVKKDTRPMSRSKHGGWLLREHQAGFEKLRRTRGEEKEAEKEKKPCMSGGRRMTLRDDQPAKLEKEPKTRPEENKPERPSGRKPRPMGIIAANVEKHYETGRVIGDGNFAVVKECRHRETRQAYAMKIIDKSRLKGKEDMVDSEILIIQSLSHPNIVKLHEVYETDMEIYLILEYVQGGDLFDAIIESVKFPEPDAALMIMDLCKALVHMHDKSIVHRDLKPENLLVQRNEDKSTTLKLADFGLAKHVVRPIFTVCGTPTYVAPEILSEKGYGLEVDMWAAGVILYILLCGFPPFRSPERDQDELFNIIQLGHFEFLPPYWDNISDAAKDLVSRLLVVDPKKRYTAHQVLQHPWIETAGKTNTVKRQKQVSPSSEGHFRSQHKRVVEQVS
Nature of the test: Inhibition of DCAMKL3 at 1 uM.

Tyrosine-protein kinase BTK (Homo sapiens), sequence (Q06187 whole entry): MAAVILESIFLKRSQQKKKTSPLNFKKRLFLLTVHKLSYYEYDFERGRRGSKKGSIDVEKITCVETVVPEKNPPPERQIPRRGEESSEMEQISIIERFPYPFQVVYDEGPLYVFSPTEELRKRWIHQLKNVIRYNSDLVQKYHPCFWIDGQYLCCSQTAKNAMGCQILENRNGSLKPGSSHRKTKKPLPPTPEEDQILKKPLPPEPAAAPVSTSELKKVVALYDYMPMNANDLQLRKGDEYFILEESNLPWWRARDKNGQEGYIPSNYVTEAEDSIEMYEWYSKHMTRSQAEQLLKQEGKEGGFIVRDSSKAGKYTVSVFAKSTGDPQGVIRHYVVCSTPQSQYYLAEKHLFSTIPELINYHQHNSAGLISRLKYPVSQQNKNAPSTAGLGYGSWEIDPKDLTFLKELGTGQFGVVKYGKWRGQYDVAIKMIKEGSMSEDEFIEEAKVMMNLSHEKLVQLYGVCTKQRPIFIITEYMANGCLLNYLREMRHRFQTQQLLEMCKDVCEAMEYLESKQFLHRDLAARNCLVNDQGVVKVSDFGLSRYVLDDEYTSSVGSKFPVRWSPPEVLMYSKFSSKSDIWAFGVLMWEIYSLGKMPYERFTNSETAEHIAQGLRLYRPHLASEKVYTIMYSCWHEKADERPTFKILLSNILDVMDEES
Tyrosine-protein kinase FRK (Homo sapiens), sequence (P42685 whole entry): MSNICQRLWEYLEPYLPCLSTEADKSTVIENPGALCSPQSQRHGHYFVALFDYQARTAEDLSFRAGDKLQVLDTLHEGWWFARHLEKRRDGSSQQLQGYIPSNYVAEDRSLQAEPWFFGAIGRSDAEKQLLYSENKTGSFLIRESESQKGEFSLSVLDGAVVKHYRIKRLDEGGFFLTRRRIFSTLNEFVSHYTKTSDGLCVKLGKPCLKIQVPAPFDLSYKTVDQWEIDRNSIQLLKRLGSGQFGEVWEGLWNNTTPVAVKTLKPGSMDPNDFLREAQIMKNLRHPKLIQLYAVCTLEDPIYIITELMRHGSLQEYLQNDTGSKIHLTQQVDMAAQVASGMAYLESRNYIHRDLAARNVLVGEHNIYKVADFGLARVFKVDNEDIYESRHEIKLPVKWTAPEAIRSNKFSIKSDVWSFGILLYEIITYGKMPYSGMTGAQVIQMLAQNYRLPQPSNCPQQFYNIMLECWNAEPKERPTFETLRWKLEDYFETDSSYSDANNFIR

For the molecule `O=C(c1ccc(-c2cnc3c(c2)N(Cc2cc(Cl)ccc2C(F)(F)F)CCN3)cc1)N1CCCCC1`, the inhibition in test [1], in test [2], in test [3] and in test [4] was less than 50% in each case.
As to `CN1CCN(c2ccc(-c3cnc4c(c3)N(Cc3c(F)ccc(F)c3Cl)CCN4)cn2)CC1`, the inhibition in test [1] was 66%; in test [5] it was less than 50%; in test [2], less than 50%; in test [6], less than 50%; in test [3], less than 50%; in test [4], less than 50%. This molecule showed an inhibition in test [7] of less than 50%.
Take `COC1CCN(C(=O)c2ccc(-c3cnc4c(c3)N(Cc3cc(Cl)ccc3C(F)(F)F)CCN4)cc2)CC1`: the inhibition in test [1], in test [2], in test [3] and in test [4] was less than 50% each time.
For the molecule `O=C(O)c1ccc(-c2cnc3c(c2)N(Cc2cc(Cl)ccc2C(F)(F)F)CCN3)cc1`, the inhibition in test [1], in test [2], in test [3] and in test [4] was less than 50% each time.
`FC(F)(F)c1ccc(Cl)cc1CN1CCNc2ncc(-c3ccnc(N4CCNCC4)c3)cc21`: the inhibition in test [1], in test [5], in test [2], in test [6], in test [3] and in test [4] was less than 50% in each case. Also, in test [7], the inhibition was found to be 99%.
With `CN1CCN(c2ccc(-c3cnc4c(c3)N(Cc3cc(Cl)ccc3Cl)CCN4)cn2)CC1`, the inhibition in test [1], in test [5], in test [2], in test [6], in test [3] and in test [4] was less than 50% throughout. For the same molecule, the inhibition in test [7] is 84%.
For `O=C(c1ccc(-c2cnc3c(c2)N(Cc2cc(Cl)ccc2C(F)(F)F)CCN3)cc1)N1CCC(N2CCCC2)CC1`, the inhibition is less than 50% in test [1], less than 50% in test [2], 63.8% in test [3] and less than 50% in test [4].
With `CN1CCN(c2ccc(-c3cnc4c(c3)N(Cc3cc(Cl)ccc3C(F)(F)F)CCN4)cn2)CC1`, the inhibition in test [1], in test [5], in test [2], in test [6], in test [3] and in test [4] was less than 50% in each case. For the same molecule, the inhibition in test [7] is 75%.
On to `CC(=O)N1CCN(c2cc(-c3cnc4c(c3)N(Cc3cc(Cl)ccc3C(F)(F)F)CCN4)ccn2)CC1`, for which the inhibition in test [1], in test [5], in test [2], in test [6], in test [3] and in test [4] was less than 50% in each case. In test [7], the inhibition was 92%.
On to `CN1CCN(c2ccc(-c3cnc4c(c3)N(Cc3cc(F)ccc3F)CCN4)cn2)CC1`, for which the inhibition in test [1], in test [5], in test [2], in test [6], in test [3] and in test [4] was less than 50% each time. The molecule also had an inhibition in test [7] of 89%.
